Measurements: ChEMBL document CHEMBL1131041 (J Med Chem, 1998)

Assays:
[1] = target: T1, Delta-type opioid receptor (Rattus norvegicus, UniProt P33533); test: Displacement of [3H]DADLE from morphine-sensitive Opioid receptor delta 1 (presence of 300 nM DELT-II) of rat brain membranes; type: cell membranes, Membrane
How it was run: (§1)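 Rat brain membranes pretreated with (+)-trans-[…], labelled with 2.0 nM [3H]DADLE, plus 50 nM morphine (δcx-2) or 300 nM DELT-II (δcx-1). Incubation 4–6 h at 25 °C in 10 mM Tris-HCl pH 7.4 with 100 mM NaCl, 3 mM MnCl2, 2 μM GTP, 5 mM 2-mercaptoethanol and protease inhibitors. 8–10 concentrations, twice.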

Mu-type opioid receptor = Mu-type opioid receptor (Rattus norvegicus, UniProt P33535); test: Displacement of [3H]DAMGO from Opioid receptor mu 1 of rat brain membranes; type: cell membranes, Membrane
How it was run: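 Rat brain membranes labelled with [3H]DAMGO. Incubation 4 h at 25 °C in 50 mM Tris-HCl pH 7.4 with protease inhibitor cocktail. Nonspecific binding defined with 20 μM levallorphan. 8–10 test concentrations, run twice; IC50 and slope factor derived.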

[2] = target: Opioid receptors; mu & delta (Rattus norvegicus) (UniProt P33533+P33535); test: Relative affinity for mu and delta receptors in rat brain membranes; type: cell membranes
Cavia porcellus = organism: Cavia porcellus; test: Partial agonist activity expressed as inhibition of contraction of guinea pig ileal longitudinal muscle myenteric plexus (GPI) at 1 uM conc.; type: functional, organism-based; details: Muscle tissue
How it was run: (§2)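 Agonist action on electrically driven tissues at 37 °C: GPI (1 g tension, 0.4-ms pulses) and Mg-free MVD (0.5 g, 2-ms pulses), 0.1 Hz. Percent inhibition of contraction height read 10 min after 1 μM compound; for stronger agonists, IC50 from concentration–response curves (2–4 tissues, nonlinear least squares). Selectivity = GPI IC50/MVD IC50.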

[3] = Relative affinity for guinea pig kappa1 and rat delta receptors
[4] = target: T2, Kappa-type opioid receptor (Cavia porcellus, UniProt P41144); test: Displacement of [3H]U-69593 from Opioid receptor kappa 1 of guinea pig brain membranes (pretreated with BIT and FIT to block mu and delta sites)
How it was run: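 Guinea pig brain membranes pretreated with BIT and FIT, labelled with [3H]U69,593. Incubation 4–6 h at 25 °C in 50 mM Tris-HCl pH 7.4 with protease inhibitors and 1 μg/mL captopril. Nonspecific binding with 1 μM U69,593. 8–10 concentrations, twice.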

[5] = target: T1, Delta-type opioid receptor; test: Displacement of [3H]DADLE from Opioid receptor delta 1 of rat brain membranes (DAMGO quenching mu receptor); type: cell membranes, Membrane
How it was run: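 Rat brain membranes labelled with [3H]DADLE. Incubation 3–4 h at 25 °C in 10 mM Tris-HCl pH 7.4 with 100 mM choline chloride, 3 mM MnCl2, 100 nM DAMGO (μ block) and protease inhibitors. Levallorphan 20 μM for nonspecific binding. 8–10 concentrations, duplicate runs.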

[6] = target: T1, Delta-type opioid receptor; test: Displacement of [3H]DADLE from morphine-insensitive Opioid receptor delta 1 (presence of 50 nM morphine) of rat brain membranes; type: cell membranes, Membrane; how it was run: as §1
[7] = target: T2, Kappa-type opioid receptor; test: Displacement of [125I]OXY from Opioid receptor kappa 2b of guinea pig brain membranes (pretreated with BIT(mu) and FIT(delta) and in the presence of (-)U50,488)
How it was run: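 Guinea pig brain membranes depleted of μ/δ sites by BIT and FIT, labelled with 0.01 nM [125I]IOXY in presence of 5 μM (−)U50,488. Incubation 4–6 h at 4 °C in 50 mM Tris-HCl pH 7.4 with 10 mM NaCl, protease inhibitors and 1 μg/mL captopril.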

[8] = target: Delta-type opioid receptor (Mus musculus) (UniProt P32300); test: Displacement of DPDPE from Opioid receptor delta 1 of mouse vas deferens (MVD)smooth muscle
How it was run: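 Mouse vas deferens (male ICR, 25–40 g) in Mg-free oxygenated Krebs at 37 °C, 0.5 g tension; transmural 0.1 Hz, 2-ms pulses, supramaximal voltage. Control DPDPE curve first; then 1 μM compound 30 min, 30 min wash, cumulative DPDPE curve (3-min steps) repeated. IC50 ratio = shifted/control IC50; Ke = [antagonist]/(ratio − 1); n ≥ 3.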

[9] = target: Delta-type opioid receptor (Mus musculus, UniProt P32300); test: Partial agonist activity expressed as inhibition of contraction of mouse vas deferens (MVD) smooth muscle at 1 uM conc.; type: functional, tissue-based, Muscle tissue; how it was run: as §2
[10] = target: Opioid receptors; mu & delta (Homo sapiens) (UniProt P41143+P35372); test: IC50 selectivity for mu receptor of guinea pig Ileum (GPI) and delta receptor of delta opioid receptor of mouse vas deferens (MVD) smooth muscle preparation; type: tissue-based; how it was run: as §2
Sequence of Opioid receptors; mu & delta (Homo sapiens) (P35372 whole entry, looked up): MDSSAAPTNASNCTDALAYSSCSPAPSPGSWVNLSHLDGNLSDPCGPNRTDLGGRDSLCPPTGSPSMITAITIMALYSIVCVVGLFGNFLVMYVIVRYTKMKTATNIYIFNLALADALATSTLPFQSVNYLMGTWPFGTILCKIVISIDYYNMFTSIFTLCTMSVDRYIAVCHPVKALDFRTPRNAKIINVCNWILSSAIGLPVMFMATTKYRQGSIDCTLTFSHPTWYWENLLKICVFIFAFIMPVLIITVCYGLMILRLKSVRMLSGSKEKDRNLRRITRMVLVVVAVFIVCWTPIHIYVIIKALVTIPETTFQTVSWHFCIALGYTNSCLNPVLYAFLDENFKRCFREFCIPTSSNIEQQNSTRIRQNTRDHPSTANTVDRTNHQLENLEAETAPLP
Sequence of Opioid receptors; mu & delta (Homo sapiens) (P41143 whole entry, looked up): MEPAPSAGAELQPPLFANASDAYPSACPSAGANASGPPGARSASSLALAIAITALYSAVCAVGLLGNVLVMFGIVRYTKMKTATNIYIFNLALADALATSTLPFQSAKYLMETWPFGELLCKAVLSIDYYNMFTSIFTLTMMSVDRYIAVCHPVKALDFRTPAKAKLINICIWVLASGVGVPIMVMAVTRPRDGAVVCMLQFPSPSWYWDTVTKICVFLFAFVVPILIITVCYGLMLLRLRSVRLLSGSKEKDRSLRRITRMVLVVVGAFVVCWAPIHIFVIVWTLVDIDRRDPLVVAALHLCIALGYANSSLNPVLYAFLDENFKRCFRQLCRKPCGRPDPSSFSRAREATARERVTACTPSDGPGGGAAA

T1 sequence (P33533 whole entry): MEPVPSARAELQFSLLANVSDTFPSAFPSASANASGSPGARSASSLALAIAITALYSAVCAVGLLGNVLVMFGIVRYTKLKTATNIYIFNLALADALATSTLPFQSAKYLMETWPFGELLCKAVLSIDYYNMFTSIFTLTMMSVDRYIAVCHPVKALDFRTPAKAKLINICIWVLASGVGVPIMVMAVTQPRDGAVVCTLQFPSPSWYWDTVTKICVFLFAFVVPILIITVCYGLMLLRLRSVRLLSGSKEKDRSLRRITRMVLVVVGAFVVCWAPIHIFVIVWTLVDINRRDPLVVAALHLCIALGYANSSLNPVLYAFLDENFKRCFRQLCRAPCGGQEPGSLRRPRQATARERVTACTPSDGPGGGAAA
T2 sequence (P41144 whole entry): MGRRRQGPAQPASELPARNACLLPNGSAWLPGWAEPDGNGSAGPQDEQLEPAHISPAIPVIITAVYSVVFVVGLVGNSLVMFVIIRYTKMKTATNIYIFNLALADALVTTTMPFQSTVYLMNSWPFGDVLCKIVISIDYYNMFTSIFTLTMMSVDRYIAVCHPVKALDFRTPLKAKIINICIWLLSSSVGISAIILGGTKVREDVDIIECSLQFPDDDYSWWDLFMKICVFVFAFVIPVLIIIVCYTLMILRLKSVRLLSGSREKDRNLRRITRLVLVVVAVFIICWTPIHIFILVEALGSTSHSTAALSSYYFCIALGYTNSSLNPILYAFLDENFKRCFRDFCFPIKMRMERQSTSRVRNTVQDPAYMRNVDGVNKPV
Sequence of Mu-type opioid receptor (P33535 whole entry): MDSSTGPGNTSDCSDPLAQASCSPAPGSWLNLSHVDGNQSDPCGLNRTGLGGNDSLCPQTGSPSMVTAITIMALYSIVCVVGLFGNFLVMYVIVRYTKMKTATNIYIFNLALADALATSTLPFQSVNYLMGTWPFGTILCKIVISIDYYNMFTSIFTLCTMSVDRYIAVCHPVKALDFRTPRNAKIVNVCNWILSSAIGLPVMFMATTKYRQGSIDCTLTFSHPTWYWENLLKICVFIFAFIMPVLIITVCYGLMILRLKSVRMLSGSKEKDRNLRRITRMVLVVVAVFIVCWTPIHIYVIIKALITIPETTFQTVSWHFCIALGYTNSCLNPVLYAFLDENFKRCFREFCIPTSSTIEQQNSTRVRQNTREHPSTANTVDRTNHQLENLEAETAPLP
Sequence of Opioid receptors; mu & delta (Rattus norvegicus) (P33533 whole entry, looked up): as the sequence (P33533 whole entry) above
Sequence of Opioid receptors; mu & delta (Rattus norvegicus) (P33535 whole entry, looked up): as the sequence (P33535 whole entry) above
Sequence of Delta-type opioid receptor (Mus musculus) (P32300 whole entry): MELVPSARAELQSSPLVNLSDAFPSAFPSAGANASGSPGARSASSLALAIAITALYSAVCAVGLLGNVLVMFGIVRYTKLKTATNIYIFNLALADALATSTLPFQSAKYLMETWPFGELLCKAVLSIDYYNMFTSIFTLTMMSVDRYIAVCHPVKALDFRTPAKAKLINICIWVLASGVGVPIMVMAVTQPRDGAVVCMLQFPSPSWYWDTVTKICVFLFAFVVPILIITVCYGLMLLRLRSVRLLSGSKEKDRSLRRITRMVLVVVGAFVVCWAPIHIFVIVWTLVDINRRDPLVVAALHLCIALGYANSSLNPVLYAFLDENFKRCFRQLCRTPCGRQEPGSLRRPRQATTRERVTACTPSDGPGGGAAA
Sequence of Delta-type opioid receptor (Mus musculus, UniProt P32300) (P32300 whole entry): as above

In the case of `Oc1ccc2c3c1OC1c4[nH]c5cc(Oc6ccccc6)ccc5c4C[C@@]4(O)[C@@H](C2)N(CC2CC2)CC[C@]314` (some centres not stated), the Ki [1] is reported as 89.4 nM, the Ki (Mu-type opioid receptor) is reported as 235 nM and the Selectivity ratio [2] is reported as 37. For the same compound, the IC50 (Cavia porcellus) was 2300 nM, the Selectivity ratio [3] was 37 and the Ki [4] was 236 nM. It also gave a Ki [5] of 6.4 nM, a Ki [6] of 4.9 nM and a Ki [7] of 175 nM. It also gave a Ke [8] of 4.6 nM, an IC50 [9] of 3000 nM and a Selectivity ratio [10] of 0.8.
